In experiment [1] the target is T1, Growth hormone secretagogue receptor type 1 (Homo sapiens, UniProt Q92847). As to the kind of experiment: Inverse agonist activity at human GHSR1a receptor expressed in COS-7 cells assessed as inositol phosphate accumulation after 2 hrs by anion exchange chromatography. The experiment is classed as functional, cell-based.
In experiment [2] the target is T1, Growth hormone secretagogue receptor type 1. Description: Inverse agonist activity at human GHSR1a receptor expressed in COS-7 cells assessed as inositol phosphate accumulation after 2 hrs by anion exchange chromatography relative to control. The format is functional, cell-based.
Experiment [3] deals with T2, Neuropeptide Y receptor type 2 (Homo sapiens, UniProt P49146).
T2 sequence (P49146 whole entry): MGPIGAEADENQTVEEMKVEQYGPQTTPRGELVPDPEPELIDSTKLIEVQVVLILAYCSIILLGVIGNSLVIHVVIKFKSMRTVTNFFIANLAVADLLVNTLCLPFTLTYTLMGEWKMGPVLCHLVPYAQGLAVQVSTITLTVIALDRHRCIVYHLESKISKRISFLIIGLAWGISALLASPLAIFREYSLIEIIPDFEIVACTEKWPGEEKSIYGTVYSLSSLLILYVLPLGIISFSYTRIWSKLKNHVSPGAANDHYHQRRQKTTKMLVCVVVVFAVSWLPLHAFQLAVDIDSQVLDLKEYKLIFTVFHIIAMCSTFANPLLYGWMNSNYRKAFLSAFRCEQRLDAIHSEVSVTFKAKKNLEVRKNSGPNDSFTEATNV
Description: Agonist activity at human neuropeptide Y Y2 receptor expressed in COS-7 cells cotransfected with chimeric Gi/q protein assessed as inositol phosphate accumulation after 2 hrs by anion exchange chromatography. The experiment is classed as functional, cell-based. In outline:
(§1)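 Inositol phosphate turnover in COS-7 cells stably co-expressing human Y2 receptor and chimeric Gi/q protein; concentration-response curves, responses as % of maximum Y2 activity; SEM over two biological replicates.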

Experiment [4] concerns the target T3, Neuropeptide Y receptor type 2 (Homo sapiens) (UniProt P49146).
T3 sequence (whole entry): T2 sequence (P49146 whole entry)
Description: Agonist activity at human neuropeptide Y Y2 receptor expressed in COS-7 cells cotransfected with chimeric Gi/q protein assessed as inositol phosphate accumulation after 2 hrs by anion exchange chromatography relative to control. The experiment is classed as functional, cell-based. The method, boiled down:
as §1

Experiment [5] concerns the target T1, Growth hormone secretagogue receptor type 1. Description: Displacement of [125I]ghrelin from human eYFP-fused ghrelin receptor expressed in COS7 cells after 75 mins by competitive receptor binding assay. The format is cell-based, COS-7. On the technique in general: In a radioligand displacement assay an active substance lowers the binding of a labelled ligand.

Experiment [6] concerns the target T2, Neuropeptide Y receptor type 2. As to the kind of experiment: Displacement of [125I]PYY from human neuropeptide Y Y2 receptor expressed in HEK293 cells cotransfected with eYFP fusion protein after 2 hrs by competitive receptor binding assay. The format is cell-based. In outline: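 Competitive binding against 125I-PYY in HEK-293 cells stably expressing human Y2 receptor; concentration-response curves.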

The target of experiment [7] is T4, Neuropeptide Y receptor type 1 (Homo sapiens) (UniProt P25929).
T4 sequence (whole entry): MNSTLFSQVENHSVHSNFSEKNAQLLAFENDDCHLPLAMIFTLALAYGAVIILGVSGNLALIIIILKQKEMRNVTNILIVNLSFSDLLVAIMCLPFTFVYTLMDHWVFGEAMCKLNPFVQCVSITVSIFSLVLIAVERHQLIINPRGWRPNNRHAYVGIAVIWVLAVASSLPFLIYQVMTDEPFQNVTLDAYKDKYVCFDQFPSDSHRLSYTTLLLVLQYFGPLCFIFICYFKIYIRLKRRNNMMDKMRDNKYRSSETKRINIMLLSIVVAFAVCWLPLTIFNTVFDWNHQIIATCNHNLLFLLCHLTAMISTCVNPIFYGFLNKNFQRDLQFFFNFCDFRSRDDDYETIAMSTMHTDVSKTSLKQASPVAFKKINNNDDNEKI
Description: Agonist activity at human neuropeptide Y Y1 receptor expressed in COS-7 cells cotransfected with chimeric Gi/q protein assessed as inositol phosphate accumulation at 1 uM after 2 hrs by anion exchange chromatography. The experiment is classed as functional, cell-based. In outline: (§2)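 COS-7 cells stably co-expressing the corresponding human Y receptor plus a chimeric Gi/q protein; single high concentration tested in inositol phosphate accumulation; response as % of NPY response at each receptor; SEM over two biological replicates.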

Experiment [8] addresses Neuropeptide Y receptor type 4 (Homo sapiens) (UniProt P50391). As to the kind of experiment: Agonist activity at human neuropeptide Y Y4 receptor expressed in COS-7 cells cotransfected with chimeric Gi/q protein assessed as inositol phosphate accumulation at 1 uM after 2 hrs by anion exchange chromatography. The experiment is classed as functional, cell-based. In outline: as §2

In experiment [9] the target is T5, Neuropeptide Y receptor type 5 (Homo sapiens) (UniProt Q15761).
T5 sequence (whole entry): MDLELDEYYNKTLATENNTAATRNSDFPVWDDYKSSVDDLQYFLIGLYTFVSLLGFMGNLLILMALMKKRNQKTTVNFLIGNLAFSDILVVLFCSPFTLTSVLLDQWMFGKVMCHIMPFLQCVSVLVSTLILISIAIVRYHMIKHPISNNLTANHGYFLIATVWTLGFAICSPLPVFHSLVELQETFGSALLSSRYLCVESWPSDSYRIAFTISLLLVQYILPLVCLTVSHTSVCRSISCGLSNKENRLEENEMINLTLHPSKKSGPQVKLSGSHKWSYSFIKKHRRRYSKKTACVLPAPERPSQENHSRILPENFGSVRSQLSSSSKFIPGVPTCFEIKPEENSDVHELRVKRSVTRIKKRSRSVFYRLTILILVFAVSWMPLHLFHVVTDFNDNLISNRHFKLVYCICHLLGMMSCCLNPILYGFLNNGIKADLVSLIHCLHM
Description: Agonist activity at human neuropeptide Y Y5 receptor expressed in COS-7 cells cotransfected with chimeric Gi/q protein assessed as inositol phosphate accumulation at 1 uM after 2 hrs by anion exchange chromatography. The format is functional, cell-based. The method, boiled down:
as §2

For experiment [10], the system named is Mus musculus. As to the kind of experiment: Effect on food intake in diet-induced obese C57BL/6JRj mouse at 500 nM/kg, sc. The format is functional, organism-based. In outline:
(§3)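 Freely fed diet-induced obese mice, saline control group; single acute dose, SC at 500 nM/kg or IP at 50, 100 or 250 nM/kg; cumulative food intake and body weight recorded.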

Experiment [11] deals with Mus musculus. As to the kind of experiment: Effect on body weight in diet-induced obese C57BL/6JRj mouse at 500 nM/kg, sc. The experiment is classed as functional, organism-based. The method, boiled down:
as §3

Experiment [12] concerns Mus musculus. Description: Effect on food intake in diet-induced obese C57BL/6JRj mouse at 50 to 250 nM/kg, ip. The experiment is classed as functional, organism-based. In outline:
as §3

The test system of experiment [13] is Mus musculus. As to the kind of experiment: Effect on body weight in diet-induced obese C57BL/6JRj mouse at 50 to 250 nM/kg, ip. The format is functional, organism-based. The method, boiled down:
as §3

In experiment [14] the test system is Mus musculus. Description: Decrease in food intake in diet-induced obese C57BL/6JRj mouse at 0.25 nM/h, sc administered via osmotic minipumps daily for 14 days. The format is functional, organism-based.
Experiment [15] concerns Mus musculus. Description: Effect on food intake in diet-induced obese C57BL/6JRj mouse at 100 nM/kg, ip administered daily for 10 days. The format is functional, organism-based. The method, boiled down:
(§4)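 Freely fed diet-induced obese mice randomized to groups, saline as control; daily IP injection at 100 nM/kg for 10 days; cumulative food intake and body weight tracked in parallel; drug-by-time interaction analysed by repeated-measures ANOVA.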

In experiment [16] the test system is Mus musculus. Description: Effect on body weight in diet-induced obese C57BL/6JRj mouse at 100 nM/kg, ip administered daily for 10 days. The experiment is classed as functional, organism-based. In outline:
as §4

Experiment [17] has as its system Mus musculus. Description: Effect on body weight in diet-induced obese C57BL/6JRj mouse at 0.25 nM/h, sc administered via osmotic minipumps daily for 14 days. The experiment is classed as functional, organism-based.

Calls of active or inactive are those of the source. The calls are words filed in the database; no cut-off is given here. Residues, ends and D or L forms follow the SMILES beside them.

In general, EC50 refers to the concentration giving half of the maximal effect. In general, IC50 refers to the midpoint of a concentration-inhibition curve.

T1 sequence (Q92847 whole entry): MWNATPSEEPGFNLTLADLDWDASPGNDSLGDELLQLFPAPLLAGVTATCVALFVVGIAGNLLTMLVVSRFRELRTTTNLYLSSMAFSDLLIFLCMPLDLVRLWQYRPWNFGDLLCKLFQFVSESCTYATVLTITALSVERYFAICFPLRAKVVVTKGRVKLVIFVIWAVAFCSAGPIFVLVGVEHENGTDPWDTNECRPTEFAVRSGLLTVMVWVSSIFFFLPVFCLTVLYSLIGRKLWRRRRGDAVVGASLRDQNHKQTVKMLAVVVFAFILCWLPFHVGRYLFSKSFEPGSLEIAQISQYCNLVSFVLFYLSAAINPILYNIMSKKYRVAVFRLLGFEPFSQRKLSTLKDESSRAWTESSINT
Neuropeptide Y receptor type 4 (Homo sapiens), sequence (P50391 whole entry): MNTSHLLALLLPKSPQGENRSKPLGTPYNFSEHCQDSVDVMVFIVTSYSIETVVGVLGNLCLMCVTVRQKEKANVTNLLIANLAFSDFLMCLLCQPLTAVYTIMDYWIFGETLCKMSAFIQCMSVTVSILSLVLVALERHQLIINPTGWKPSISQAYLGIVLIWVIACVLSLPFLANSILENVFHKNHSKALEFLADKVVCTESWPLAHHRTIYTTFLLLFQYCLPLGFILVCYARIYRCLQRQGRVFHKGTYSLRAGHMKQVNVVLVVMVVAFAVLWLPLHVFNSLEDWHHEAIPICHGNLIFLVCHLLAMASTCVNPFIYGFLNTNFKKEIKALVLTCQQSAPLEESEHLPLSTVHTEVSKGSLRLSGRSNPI

On to `CC(=O)N[C@@H](CCCCNC(=O)CCNC(=O)[C@H](CCC(N)=O)NC(=O)[C@H](CC(C)C)NC(=O)[C@@H](Cc1c[nH]c2ccccc12)NC(=O)[C@H](Cc1ccccc1)NC(=O)[C@@H](Cc1cccc2ccccc12)NC(=O)[C@@H](N)CCCCN)C(=O)N[C@@H](CC(C)C)C(=O)N[C@@H](CCCNC(=N)N)C(=O)N[C@@H](Cc1cnc[nH]1)C(=O)N[C@@H](Cc1ccc(O)cc1)C(=O)N[C@@H](CC(C)C)C(=O)N[C@@H](CC(N)=O)C(=O)N[C@@H](CC(C)C)C(=O)N[C@@H](CC(C)C)C(=O)N[C@H](C(=O)N[C@@H](CCCNC(=N)N)C(=O)N[C@@H](CCC(N)=O)C(=O)N[C@@H](CCCNC(=N)N)C(=O)N[C@@H](Cc1ccc(O)cc1)C(N)=O)[C@@H](C)O`, for which the EC50 in [1] came to 99.9 nM; in [3], 1.7 nM. The Efficacy was 88% in [2]; 86% in experiment [4]; more than 66% in [7]; 46% in experiment [8]; more than 56% in experiment [9]. The IC50 amounted to 126 nM in experiment [5] and 14.7 nM in [6].

In the case of `CC(=O)N[C@@H](CCCCNC(=O)CCCCCNC(=O)[C@H](CCC(N)=O)NC(=O)[C@H](CC(C)C)NC(=O)[C@@H](Cc1c[nH]c2ccccc12)NC(=O)[C@H](Cc1ccccc1)NC(=O)[C@@H](Cc1cccc2ccccc12)NC(=O)[C@@H](N)CCCCN)C(=O)N[C@@H](CC(C)C)C(=O)N[C@@H](CCCNC(=N)N)C(=O)N[C@@H](Cc1cnc[nH]1)C(=O)N[C@@H](Cc1ccc(O)cc1)C(=O)N[C@@H](CC(C)C)C(=O)N[C@@H](CC(N)=O)C(=O)N[C@@H](CC(C)C)C(=O)N[C@@H](CC(C)C)C(=O)N[C@H](C(=O)N[C@@H](CCCNC(=N)N)C(=O)N[C@@H](CCC(N)=O)C(=O)N[C@@H](CCCNC(=N)N)C(=O)N[C@@H](Cc1ccc(O)cc1)C(N)=O)[C@@H](C)O`, the results for the concentration giving a half-maximal response (EC50) in [1] and in experiment [3] were 88.3 nM and 3.9 nM, respectively. For the same compound, the Efficacy in experiment [2] is 85%; in experiment [4], 84%; in experiment [7], more than 66%; in experiment [8], 35%; in experiment [9], more than 56%. The IC50 in [5] was found to be 78.2 nM; in experiment [6], 9 nM.

For the compound `CC(=O)N[C@@H](CC(C)C)C(=O)N[C@@H](CCCNC(=N)N)C(=O)N[C@@H](Cc1cnc[nH]1)C(=O)N[C@@H](Cc1ccc(O)cc1)C(=O)N[C@@H](CC(C)C)C(=O)N[C@@H](CC(N)=O)C(=O)N[C@@H](CC(C)C)C(=O)N[C@@H](CC(C)C)C(=O)N[C@H](C(=O)N[C@@H](CCCNC(=N)N)C(=O)N[C@@H](CCC(N)=O)C(=O)N[C@@H](CCCNC(=N)N)C(=O)N[C@@H](Cc1ccc(O)cc1)C(N)=O)[C@@H](C)O` (Ac-LRHYLNLLTRQRY-NH2), the outcome in the experiment with Mus musculus [10], in the experiment on Mus musculus [11], in the experiment on Mus musculus [12] and in the experiment with Mus musculus [13] was inactive. In addition, the inhibition entry in the experiment on Mus musculus [14] is “inactive”.

For `CC(=O)NC(CNC(=O)CCC(=O)N[C@@H](CCCCN)C(=O)N[C@H](Cc1cccc2ccccc12)C(=O)N[C@@H](Cc1ccccc1)C(=O)N[C@H](Cc1c[nH]c2ccccc12)C(=O)N[C@@H](CC(C)C)C(=O)N[C@@H](CC(C)C)C(N)=O)C(=O)N[C@@H](CC(C)C)C(=O)N[C@@H](CCCNC(=N)N)C(=O)N[C@@H](Cc1cnc[nH]1)C(=O)N[C@@H](Cc1ccc(O)cc1)C(=O)N[C@@H](CC(C)C)C(=O)N[C@@H](CC(N)=O)C(=O)N[C@@H](CC(C)C)C(=O)N[C@@H](CC(C)C)C(=O)N[C@H](C(=O)N[C@@H](CCCNC(=N)N)C(=O)N[C@@H](CCC(N)=O)C(=O)N[C@@H](CCCNC(=N)N)C(=O)N[C@@H](Cc1ccc(O)cc1)C(N)=O)[C@@H](C)O` (stereo not given in full), the figures for the EC50 in experiment [1] and in [3] were 41.7 nM and 3.2 nM, respectively. The Efficacy in experiment [2] was 82%; in experiment [4], 84%; in experiment [7] it was less than 25%; in experiment [8], less than 25%; in [9], 33%. In addition, the concentration for half-maximal inhibition (IC50) in [5] is 97.1 nM; in [6], 61.4 nM. Further, the result in the experiment with Mus musculus [10], in the experiment on Mus musculus [11], in the experiment with Mus musculus [12], in the experiment on Mus musculus [13], in the experiment on Mus musculus [15] and in the experiment on Mus musculus [16] was inactive. Besides, the outcome in the experiment on Mus musculus [17] was inactive. In addition, the inhibition result in the experiment with Mus musculus [14] was “Active”.
